Inhibition data for 60 compounds are collected here from PubChem BioAssay AID624268 (The Scripps Research Institute Molecular Screening Center, 2012).

SMILES strings stand for the structures. Out of some 360,000 compounds screened, about 1,500 (0.42%) were called active.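 How the source made its calls: active means inhibition above a per-plate cutoff of the control wells' mean inhibition plus 3 SD (cut at about 5.5% in these data); inactive means the rest.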 The entries come from a sample that favours actives as a whole.

The test concerns methionyl-tRNA synthetase (Trypanosoma brucei brucei). The test can be described thus: inhibition of trypanosome methionyl-tRNA synthetase – biochemical, luminescence, primary screen (AID 624268).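 Further: 0% = DMSO wells median and 100% = median of wells with control inhibitor compound.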 The note with it: purified T. brucei MetRS, ATP depletion, Kinase-Glo luminescence; at 11.9 µM; active compounds read high. The method in brief:
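Dosing: 11.9 µM single point; system: parasite MetRS enzyme; technique: luminescence of leftover ATP; times: 15 min enzyme-compound preincubation, 2 h reaction, 10 min detection, 25 °C; replicates: each compound tested once; read-out basis: percent inhibition relative to median high and low control wells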
(In general: Kinase-Glo measures the ATP left after a reaction by luminescence.)
By inhibition is commonly meant the change of the read-out against control, counted positive when it falls. Consider `C=CCC(Nc1ccccc1)c1cccc(OC)c1OC` (stereo not given), for which the inhibition is 0.2% (inactive).

As to `O=C(NCCOc1ccccc1F)Nc1ccc(Br)cc1`, the inhibition was 2.66% (inactive).

As for `CC1(C(=O)NS(=O)(=O)c2cccc(OC(F)F)c2)CCN1C(=O)C1CC1` (stereo not given), the inhibition is -0.2% (inactive).

As for `O=C(O)CCn1c(O)c(C=C2N=c3ccccc3=N2)sc1=S`, the inhibition was 7.5% (active).

As to `Cc1cc(C(C)(C)C)cc(S(=O)(=O)Nc2ccc(C(=O)O)cc2)c1C`, the inhibition was 0.3% (inactive).

Take `CCCC(NC(=O)c1ccco1)c1nc2ccccc2[nH]1` (stereo not given): the inhibition is 0.25% (inactive).

On to `CCN(CC)C(=O)Cn1cc(S(=O)(=O)CC(=O)NCc2ccc3c(c2)OCO3)c2ccccc21`, for which the inhibition was -0.63% (inactive).

For the compound `O=C(Cc1ccc(S(=O)(=O)N2CCOCC2)s1)NCCC(c1ccccc1)c1ccccc1`, the inhibition is -0.24% (inactive).

As to `Cc1ccc(NCc2n[nH]c(=S)n2-c2ccccc2)cc1Cl`, the inhibition is -0.41% (inactive).

Consider `O=c1cnnc(Nc2ccccc2F)[nH]1`, for which the inhibition was 0.6% (inactive).

With `Cc1ccc(C(O)c2ncc(-c3ccccc3F)[nH]2)cc1F` (stereo not given), the inhibition is -0.2% (inactive).

Turning to `Cc1ccc(S(=O)(=O)N(C)C)cc1NC(=O)c1ccc(-n2cncn2)c([N+](=O)[O-])c1`, the inhibition is 41% (active).

For `COc1ccc(-n2c(SCC(=O)NCc3ccco3)nnc2-c2c[nH]c3ccccc23)cc1`, the inhibition is 6.44% (active).

Take `COCCNC(=O)CN1C(=O)CSc2ncccc21`: the inhibition was 0.04% (inactive).

With `O=C(O)c1cc2c(cc1NC(=O)c1c(F)cccc1Cl)OCCCO2`, the inhibition was 0.17% (inactive).

Consider `C/C(=N\Nc1nc2ccccc2[nH]1)c1cccs1`, for which the inhibition is 2.21% (inactive).

Regarding `O=C(Cc1ccc(S(=O)(=O)N2CCOCC2)s1)NCCOc1ccccc1F`, the inhibition was -0.22% (inactive).

Consider `CCN1CCCC1CNc1ncnc2c1[nH]c1ccc(F)cc12` (stereo not given), for which the inhibition is 30.4% (active).

Turning to `O=C(CSc1nc(-c2ccccc2)cs1)Nc1cccc([N+](=O)[O-])c1`, the inhibition is -0.12% (inactive).

On to `Cc1nn(C)c(Oc2ccc(Cl)cc2)c1C=O`, for which the inhibition was -0.76% (inactive).

Consider `O=C(Nc1ccccc1Cl)/C(Cl)=C(\Cl)S(=O)c1ccccc1` (stereo not given), for which the inhibition is -0.49% (inactive).

As for `COc1ccc(CCN2CC(C(=O)OCC(=O)NCc3ccccc3Cl)CC2=O)cc1OC` (stereo not given), the inhibition was 0.43% (inactive).

For `O=C(c1ccc(N2CCCC2=O)cc1)N1CCN(c2ccc(C(F)(F)F)cc2[N+](=O)[O-])CC1`, the inhibition was -0.05% (inactive).

Regarding `COc1ccccc1OCC(=O)Nc1c2c(nn1-c1ccc(F)cc1)CS(=O)(=O)C2`, the inhibition was 0.18% (inactive).

As to `CC(=O)Nc1ccc(NC(=S)NC(=O)c2ccc([N+](=O)[O-])c(C)c2)cc1`, the inhibition is -0.17% (inactive).

For the compound `COc1ccccc1-n1c(SCC(=O)Nc2ccc(Cl)cc2)nc(O)c(Cc2ccccc2)c1=O`, the inhibition is 55.1% (active).

Regarding `CCCn1cc(S(=O)(=O)c2ccc(C)cc2)c(=O)c2cc(OCC)ccc21`, the inhibition was -0.04% (inactive).

Take `S=c1[nH]nc(CSCc2ccc(Cl)cc2Cl)n1-c1ccccc1`: the inhibition is 6.2% (active).

`Cc1ccc(S(=O)(=O)N(C)C)cc1NC(=O)c1ccccc1Br`: the inhibition is -0.6% (inactive).

`CCOc1ccc(NC(=O)CC(Cc2ccc(Cl)cc2)C(=O)O)cc1` (stereo not given): the inhibition is -0.95% (inactive).

As for `Cc1ccccc1OCC(=O)NNC(=O)c1ccc(-n2cncn2)c([N+](=O)[O-])c1`, the inhibition is 8.29% (active).

Turning to `CCOn1c(=O)c(=O)n(O)c2ccccc21`, the inhibition was 0.13% (inactive).

For the compound `O=C(c1ccco1)N1CCN(CC(=O)N(C2CCCCC2)C2CCS(=O)(=O)C2)CC1` (stereo not given), the inhibition was -0.62% (inactive).

`COc1ccc(NC(=O)CN(C)C(=O)c2n[nH]c3ccccc23)cc1`: the inhibition was -0.44% (inactive).

Turning to `CCN=c1sc(C(=O)Nc2ccccc2)c(C)n1CC`, the inhibition is 0.54% (inactive).

For `C[N+](C)(C)CCOP(=O)([O-])OC[C@H](O)CO`, the inhibition is -0.22% (inactive).

`Cc1cccc(C)c1N1C(=O)CN(Cc2ccccc2)C1=S`: the inhibition is -1% (inactive).

For the compound `O=C(Cn1c(NCCO)nc2ccccc21)c1ccc(Cl)cc1Cl`, the inhibition is 8.55% (active).

Regarding `C/C(=C\C(=O)c1ccccc1)Nc1cccc(O)c1`, the inhibition is 0.01% (inactive).

`O=C(CCC1CCCCC1)Nc1cc(C(F)(F)F)ccc1N1CCOCC1`: the inhibition is 0.04% (inactive).

In the case of `O=C(Nc1ccc(Cl)cc1)N1CCc2[nH]c3ccccc3c2C1`, the inhibition was 64.1% (active).

Consider `CCCOn1c(-n2nc(C)cc2C)nc2ccccc2c1=O`, for which the inhibition was -0.74% (inactive).

For `NS(=O)(=O)c1ccc(CCNC(=O)NC2CCCCC2)cc1`, the inhibition was -1.44% (inactive).

In the case of `CCOc1ccc(NC(=O)N2CC=C(n3c(=O)[nH]c4ccccc43)CC2)cc1`, the inhibition was -0.02% (inactive).

`CCOC(=O)C(=CNNc1ccsc1C(=O)OC)C(=O)OCC`: the inhibition is 0.74% (inactive).

Take `O=C(NCC(O)c1nc2ccccc2[nH]1)c1ccc(Br)cc1` (stereo not given): the inhibition is 21% (active).

In the case of `Cc1ccc(NN=C2C(=O)OC(C)(C)OC2=O)c(C)c1`, the inhibition was 0.27% (inactive).

As to `Cn1c(CCCOc2ccc(Cl)cc2Cl)n[nH]c1=S`, the inhibition was 7.11% (active).

`CCOC(=O)CN(C(=O)CN1CCOCC1)c1ccc(Br)cc1`: the inhibition is -1.11% (inactive).

Take `Nc1ccccc1Sc1cc(Cl)nnc1Cl`: the inhibition is 1.75% (inactive).

Regarding `O=S(=O)(NCc1cccnc1)c1ccc(Cl)nc1`, the inhibition is -1.09% (inactive).

Regarding `COc1ccc(-n2c(SCC(=O)NCc3cccs3)nnc2-c2ccoc2C)cc1`, the inhibition was -0.5% (inactive).

On to `CCCn1nc(C(=O)NNC(=O)CSCC(=O)Nc2cc(C)on2)c2ccccc2c1=O`, for which the inhibition is -0.27% (inactive).

For `COC(=O)CN1C(=O)[C@H]2[C@@H](/C=C/c3ccccc3)N3C(=O)CN(CC4CC4)C(=O)[C@@]3(Cc3ccccc3)[C@H]2C1=O`, the inhibition is -0.4% (inactive).

Turning to `COC(=O)/C(=C\Nc1ccccc1)NC(=O)c1ccc(Cl)cc1Cl`, the inhibition was 43% (active).

Take `CC(=O)C(CC(=O)N1CCCC1)C(=O)Nc1ccc(Cl)cc1` (stereo not given): the inhibition was -0.19% (inactive).

Consider `CCN1CCN(c2ccc([N+](=O)[O-])cc2C(=O)c2ccc(Cl)cc2)CC1`, for which the inhibition is -0.26% (inactive).

In the case of `O=C(CN1C(=O)CC(c2ccccc2)S(=O)(=O)c2ccccc21)NC1CCCC1` (stereo not given), the inhibition is -0.4% (inactive).

In the case of `O=C(CSCc1ccc([N+](=O)[O-])cc1)NCCSCc1ccccc1`, the inhibition is -0.21% (inactive).

Take `CN(CC(=O)NCc1ccc2c(c1)OCO2)CC(=O)Nc1ccc(F)c(F)c1F`: the inhibition is -0.42% (inactive).
